# Measured values pooled from the literature.
# Protocols differ between the studies behind these lines.
# Target: Aurora kinase B (AURKB, Homo sapiens, UniProt Q96GD4)
Compound,test,setting,quantity,value
N#CC1(c2ccccn2)CCN(Cc2cc(C(=O)O)c(=O)n3ccccc23)CC1,"cell-free assay, competition with immobilised ligand",1 µM,remaining binding,76%
COc1ncccc1-c1cnn2ccc(N3CCN(C(=O)OC(C)C)CC3)nc12,"binding, competition with immobilised ligand",1 µM,remaining binding,58%
C#Cc1n[nH]c2c(-c3cn([C@@H](C)c4ccccc4)c(=O)[nH]c3=O)cc(F)cc12,"enzyme activity, inhibitor",0.1 µM,inhibition,0.1%
CC(C)(C)c1cc(C=C(C#N)C#N)cc(Br)c1O,"enzyme activity, inhibitor",0.5 µM,remaining activity,97.1%
Cn1cncc1[C@](O)(COc1ccc(C#N)cc1-c1ccc(OC(F)(F)F)cc1)c1ccc(C#N)cc1,"cell-free assay, competition with immobilised ligand",1 µM,remaining binding,100%
Nc1ncc(-c2nc(N3CCOCC3)nc(N3CCOCC3)n2)c(C(F)F)n1,"binding, competition with immobilised ligand",10 µM,remaining binding,91%
Cn1cc(-c2cccc(N3CCc4c(sc5c4CC(C)(C)C5)C3=O)c2CO)cc(Nc2ccncn2)c1=O,"enzyme activity, inhibitor",1 µM,inhibition,6%
O=c1[nH]c2ccccc2n1C1CCN(Cc2ccc(-c3[nH]c4cc5ncnc5cc4nc3-c3ccccc3)cc2)CC1,enzyme activity,0.5 µM,remaining activity,98.7%
C#Cc1n[nH]c2c(-c3cn([C@@H](C)c4ccccn4)c(=O)[nH]c3=O)cc(F)cc12,"enzyme activity, inhibitor",0.1 µM,inhibition,4.9%
